Laboratory results taken from ChEMBL document CHEMBL1136799, “Design and synthesis of pyrrolidine-5,5'-trans-lactams (5-oxo-hexahydropyrrolo[3,2-b]pyrroles) as novel mechanism-based inhibitors of human cytomegalovirus protease. 4. Antiviral activity and plasma stability” (J Med Chem, 2003).

Experiments:
[1] = tested on: Vero; assay: Growth inhibition of cytomegalovirus in Vero cells; type: functional, Human betaherpesvirus 5
[2] = target: T1, Capsid scaffolding protein (Human cytomegalovirus (strain AD169) (HHV-5) (Human herpesvirus 5), UniProt P16753); assay: Inhibition of human cytomegalovirus protease in HCMV pNA assay.; set-up: species or system Human herpesvirus 5 strain AD169
T1 sequence (P16753 whole entry): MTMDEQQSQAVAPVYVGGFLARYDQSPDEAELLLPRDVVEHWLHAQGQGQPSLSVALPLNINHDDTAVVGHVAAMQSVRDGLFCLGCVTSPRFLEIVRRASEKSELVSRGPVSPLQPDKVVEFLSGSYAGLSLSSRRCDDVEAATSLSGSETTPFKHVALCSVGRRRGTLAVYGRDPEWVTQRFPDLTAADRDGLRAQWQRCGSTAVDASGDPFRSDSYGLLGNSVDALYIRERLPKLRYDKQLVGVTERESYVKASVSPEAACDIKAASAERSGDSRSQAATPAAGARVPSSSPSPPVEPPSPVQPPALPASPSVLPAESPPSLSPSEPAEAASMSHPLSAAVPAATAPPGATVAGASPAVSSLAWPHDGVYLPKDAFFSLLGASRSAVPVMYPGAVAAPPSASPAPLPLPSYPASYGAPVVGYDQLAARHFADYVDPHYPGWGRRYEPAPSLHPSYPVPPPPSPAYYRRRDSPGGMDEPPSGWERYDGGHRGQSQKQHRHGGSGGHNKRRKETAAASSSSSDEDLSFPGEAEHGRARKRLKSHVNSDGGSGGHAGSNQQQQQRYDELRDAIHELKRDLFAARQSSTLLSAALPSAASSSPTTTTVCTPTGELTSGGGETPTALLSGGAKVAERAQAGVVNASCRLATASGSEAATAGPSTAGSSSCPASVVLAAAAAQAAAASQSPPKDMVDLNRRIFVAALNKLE

[3] = Compound was tested for its stability in human plasma; type: ADME, organism-based
[4] = tested on: Human betaherpesvirus 5; assay: Concentration required to inhibit human cytomegalovirus HCMV-AD169 in ELISA assay
[5] = target: T1, Capsid scaffolding protein; assay: Potency against human cytomegalovirus protease in HCMV pNA assay; set-up: species or system Human herpesvirus 5 strain AD169
[6] = target: T2, Prothrombin (Homo sapiens, UniProt P00734); assay: Concentration of compound required to inhibit thrombin
[7] = target: T3, Acetylcholinesterase (Homo sapiens, UniProt P22303); assay: Concentration of compound required to inhibit Acetylcholinesterase
T3 sequence (P22303 whole entry): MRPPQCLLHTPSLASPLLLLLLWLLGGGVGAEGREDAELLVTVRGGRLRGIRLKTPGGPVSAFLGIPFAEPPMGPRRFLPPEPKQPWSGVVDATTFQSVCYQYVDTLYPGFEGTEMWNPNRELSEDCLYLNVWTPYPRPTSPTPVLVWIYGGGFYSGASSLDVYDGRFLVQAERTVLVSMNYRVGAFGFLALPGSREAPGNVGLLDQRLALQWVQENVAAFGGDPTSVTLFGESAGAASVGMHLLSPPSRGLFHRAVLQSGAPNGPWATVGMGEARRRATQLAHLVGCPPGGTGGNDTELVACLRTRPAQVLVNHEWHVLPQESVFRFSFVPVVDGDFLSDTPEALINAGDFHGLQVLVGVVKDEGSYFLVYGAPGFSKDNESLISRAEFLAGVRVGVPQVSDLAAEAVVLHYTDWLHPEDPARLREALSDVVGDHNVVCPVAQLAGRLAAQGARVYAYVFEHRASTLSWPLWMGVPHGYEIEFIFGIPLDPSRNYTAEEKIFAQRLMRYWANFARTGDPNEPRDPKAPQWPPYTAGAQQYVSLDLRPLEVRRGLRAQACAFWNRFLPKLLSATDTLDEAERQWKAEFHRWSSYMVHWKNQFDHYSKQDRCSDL

[8] = tested on: Human betaherpesvirus 5; assay: Concentration required to inhibit human cytomegalovirus HCMV-AD169 in ELISA assay; remark: listed apart in the source
[9] = Concentration of compound required to inhibit elastase
[10] = tested on: Human betaherpesvirus 5; assay: Concentration required to inhibit human cytomegalovirus HCMV-AD169 in antiviralplaque reduction assay; type: functional, organism-based
[11] = C max in guinea pig; type: ADME, organism-based, Cavia porcellus; settings: in vivo
[12] = species on record: Canis familiaris; assay: AUC 0-t in dog; type: ADME, organism-based, Canis lupus familiaris, Plasma; settings: in vivo
[13] = target: T3, Acetylcholinesterase; assay: Concentration required to inhibit Acetylcholinesterase
[14] = species on record: Canis familiaris; assay: AUC 0-inf in dog; type: ADME, organism-based, Canis lupus familiaris, Plasma; set-up: time infinity; settings: in vivo
[15] = T 1/2 in guinea pig; type: ADME, organism-based, Cavia porcellus; settings: in vivo
Procedure, shortened: (§1)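 Guinea-pig pharmacokinetics after intravenous dosing, with plasma clearance, volume of distribution and half-life. Drug levels were also measured in brain and vitreous humor.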

[16] = Steady state distribution value in guinea pig; type: ADME, organism-based, Cavia porcellus; settings: in vivo, read-out: Vdss; procedure, shortened: as §1
[17] = Concentration required to inhibit elastase
[18] = C max in dog; type: ADME, organism-based, Canis lupus familiaris; settings: in vivo
[19] = Bioavailability in dog; type: ADME, organism-based, Canis lupus familiaris; settings: in vivo
Procedure, shortened: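 Oral bioavailability in dog, set against intravenous administration in the same study.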

[20] = T max in guinea pig; type: ADME, organism-based, Cavia porcellus; settings: in vivo
[21] = T max in dog; type: ADME, organism-based, Canis lupus familiaris; settings: in vivo
[22] = species on record: Cavia porcellus; assay: AUC 0-inf in guinea pig; type: ADME, organism-based, Plasma; set-up: time infinity; settings: in vivo
[23] = T 1/2 in dog; type: ADME, organism-based, Canis lupus familiaris; settings: in vivo
Procedure, shortened: (§2)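 Dog pharmacokinetics after intravenous administration, with plasma clearance, volume of distribution and half-life derived from plasma drug levels.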

[24] = Steady state distribution value in dog; type: ADME, organism-based, Canis lupus familiaris; settings: in vivo, read-out: Vdss; procedure, shortened: as §2
[25] = Clearance value in guinea pig; type: ADME, organism-based, Cavia porcellus; settings: in vivo; procedure, shortened: as §1
[26] = Clearance value in dog; type: ADME, organism-based, Canis lupus familiaris; settings: in vivo; procedure, shortened: as §2
[27] = target: T2, Prothrombin; assay: Concentration required to inhibit thrombin
[28] = species on record: Cavia porcellus; assay: AUC 0-t in guinea pig; type: ADME, organism-based, Plasma; settings: in vivo

| Structure (SMILES) | CCID50 [1] [µM] | IC50 [2] [µM] | half-life [3] [h] | IC50 [4] [µM] | Ki [5] [µM] | IC50 [10] [µM] | also measured |
| --- | --- | --- | --- | --- | --- | --- | --- |
| CC(C)c1ccc(NC(=O)N2CCC[C@H]2C(=O)N2CC[C@H]3[C@H]2[C@H](C)C(=O)N3c2nc3ccc(OC(F)(F)F)cc3s2)cc1 | >500 | 0.46 | 11 | 5.3 | 0.02 | – | – |
| CC(C)c1ccc(NC(=O)N2CCC[C@H]2C(=O)N2CC[C@H]3[C@H]2[C@H](C)C(=O)N3c2nc3cccnc3s2)cc1 | <31 | 0.29 | 8 | 3.6 | 0.021 | – | – |
| CCOC(=O)c1ccc2nc(N3C(=O)[C@@H](C)[C@@H]4[C@@H]3CCN4C(=O)[C@@H]3CCCN3C(=O)Nc3ccc(C(C)C)cc3)sc2c1 | >500 | 0.35 | 9 | 5.1 | 0.0074 | – | – |
| CC(C)c1ccc(NC(=O)N2CCC[C@H]2C(=O)N2CC[C@H]3[C@H]2[C@H](C)C(=O)N3C(=O)[C@@H]2[C@H](C)[C@@H]2C)cc1 | 219 | 0.3 | 6 | – | 0.016 | – | IC50 [6]: > 200 µM; IC50 [7]: > 100 µM; IC50 [8]: 10 µM; IC50 [9]: > 10 µM |
| COc1ccc2nc(N3C(=O)[C@@H](C)[C@@H]4[C@@H]3CCN4C(=O)[C@@H]3CCCN3C(=O)Nc3ccc(C(C)C)cc3)sc2n1 | >500 | 0.87 | 9 | – | – | 31 | – |
| CC(C)c1ccc(NC(=O)N2CCC[C@H]2C(=O)N2CC[C@H]3[C@H]2[C@H](C)C(=O)N3c2nc3ccc([N+](=O)[O-])cc3s2)cc1 | 128 | 0.39 | 24 | – | 0.025 | 8.7 | – |
| CC(C)c1ccc(NC(=O)N2CCC[C@H]2C(=O)N2CC[C@H]3[C@H]2[C@H](C)C(=O)N3c2nc3ccc(CO)cc3s2)cc1 | 125 | 0.31 | > 20 | 0.52 | 0.04 | – | – |
| CC(C)c1ccc(NC(=O)N2CCC[C@H]2C(=O)N2CC[C@H]3[C@H]2[C@H](C)C(=O)N3c2nccs2)cc1 | 280 | 1.5 | > 24 | – | 0.446 | > 30 | – |
| COc1ccc(C)c2sc(N3C(=O)[C@@H](C)[C@@H]4[C@@H]3CCN4C(=O)[C@@H]3CCCN3C(=O)Nc3ccc(C(C)C)cc3)nc12 | 126 | 1.1 | > 24 | – | – | 17.4 | – |
| CC(C)c1ccc(NC(=O)N2CCC[C@H]2C(=O)N2CC[C@H]3[C@H]2[C@H](C)C(=O)N3C(=O)C2C(C)(C)C2(C)C)cc1 | 38 | > 20 | 16 | – | – | > 35 | – |
| CC(C)c1ccc(NC(=O)N2CCC[C@H]2C(=O)N2CC[C@H]3[C@H]2[C@H](C)C(=O)N3c2ccc([N+](=O)[O-])cc2)cc1 | 69 | 8.7 | > 24 | – | – | > 70 | – |
| CC(C)c1ccc(NC(=O)N2CCC[C@H]2C(=O)N2CC[C@H]3[C@H]2[C@H](C)C(=O)N3C(=O)C2CC2)cc1 | 274 | 0.2 | 0.5 | 31 | 0.002 | – | – |
| CC(C)c1ccc(NC(=O)N2CCC[C@H]2C(=O)N2CC[C@H]3[C@H]2[C@H](C)C(=O)N3C(=O)C2[C@@H](C)[C@H]2C)cc1 (stereo not given in full) | 375 | 1.8 | 1.5 | – | – | > 30 | – |
| CC(C)c1ccc(NC(=O)N2CCC[C@H]2C(=O)N2CC[C@H]3[C@H]2[C@H](C)C(=O)N3c2nc3ccc(F)cc3s2)cc1 | 298 | 0.36 | > 24 | – | – | 12.3 | – |
| CC(C)c1ccc(NC(=O)N2CCC[C@H]2C(=O)N2CC[C@H]3[C@H]2[C@H](C)C(=O)N3c2nc3ccccc3s2)cc1 | >500 | 0.18 | > 24 | – | 0.01 | 5 | Cmax [11]: 32000 ng/mL; AUC 0-t [12]: 9660 ng/mL/h; IC50 [13]: > 100 µM; AUC 0-infinity [14]: 9750 ng/mL/h; half-life [15]: 1 h; Vd [16]: 1.6 L/kg; IC50 [17]: > 10 µM; Cmax [18]: 5480 ng/mL; bioavailability [19]: 29%; Tmax [20]: 4.8 min; Tmax [21]: 4.8 min; AUC 0-infinity [22]: 2230 ng/mL/h; half-life [23]: 1.5 h; Vd [24]: 0.8 L/kg; clearance [25]: 60 mL/min/kg; clearance [26]: 8 mL/min/kg; IC50 [27]: > 200 µM; AUC 0-t [28]: 2210 ng/mL/h |
